The structures appear in SMILES notation.

This note sets out measurements from ChEMBL document CHEMBL1122616, “Latent inhibitors of aldehyde dehydrogenase as alcohol deterrent agents” (J Med Chem, 1984).

The target of the experiment is T1, Aldehyde dehydrogenase 1A1 (Rattus norvegicus) (UniProt P51647).
T1 sequence (whole entry): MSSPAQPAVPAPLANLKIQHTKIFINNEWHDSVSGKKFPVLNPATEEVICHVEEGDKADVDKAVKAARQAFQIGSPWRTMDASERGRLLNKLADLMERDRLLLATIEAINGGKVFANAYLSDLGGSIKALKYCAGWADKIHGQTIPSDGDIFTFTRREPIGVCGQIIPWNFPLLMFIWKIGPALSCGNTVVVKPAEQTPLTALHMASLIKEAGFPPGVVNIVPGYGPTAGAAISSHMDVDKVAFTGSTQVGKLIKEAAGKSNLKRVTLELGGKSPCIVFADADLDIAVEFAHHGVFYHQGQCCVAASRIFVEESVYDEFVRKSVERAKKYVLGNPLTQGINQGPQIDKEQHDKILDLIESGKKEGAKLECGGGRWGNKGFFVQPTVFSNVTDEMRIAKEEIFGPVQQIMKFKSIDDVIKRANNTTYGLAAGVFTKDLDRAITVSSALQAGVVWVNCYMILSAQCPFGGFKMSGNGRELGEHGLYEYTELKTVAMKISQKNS
In words: Evaluated in vivo for inhibition of liver mitochondrial aldehyde dehydrogenase activity 2 hour after administering into rats, at a dose of 1.25 mmol/kg. The experiment is classed as organism-based. The note with it: scale: nmol of acetaldehyde(AcH) oxide per minute per mg of protein. Summed up: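 Rats given 1.25 mmol/kg ip; controls given saline. Killed 2 h later. Intact liver mitochondria prepared at 0 °C and kept cold until assay. After 5-min preincubation at 38 °C, 200 nmol AcH added. Quenched after 5 min with HClO₄. Activity given as nmol AcH oxidized/min/mg protein (Lowry), mean ± SEM.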

Molecule `c1ccc(CNC2CC2)cc1` yielded an Activity of 2.68.
`CN(Cc1ccccc1)C1CC1`: the Activity amounted to 3.48.
